Measurements: ChEMBL document CHEMBL3400098, “Aza follow-ups to BI 207524, a thumb pocket 1 HCV NS5B polymerase inhibitor. Part 1: Mitigating the genotoxic liability of an aniline metabolite” (Bioorg Med Chem Lett, 2015)

How the values were obtained:
[1] = system: Hepatitis C virus; experiment: Antiviral activity against Hepatitis C virus genotype 1b infected in human Huh cells assessed as inhibition of viral replication by luciferase reporter assay; format: functional, cell-based, Hepacivirus hominis
Summary of the method: (§1)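 HCV replicon EC50 determined in duplicate, using either a GT1b luciferase reporter read-out or RT-PCR quantification of replicon RNA.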

[2] = Inhibition of Hepatitis C virus genotype 1b C-terminal truncated NS5B RNA dependent RNA polymerase delta21 expressed in Escherichia coli by scintillation proximity assay; design: species or system Hepatitis C virus subtype 1b
Summary of the method: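 Biochemical polymerase inhibition using a C-terminally truncated GT1b NS5BΔ21 construct. Values are the mean of duplicate measurements (n ≥ 2).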

[3] = Cytotoxicity against human HuH7 cells assessed as reduction in cell viability by MTT assay; format: cell-based; details: Huh-7 cells, read-out: TC50 (the source's name)
Summary of the method: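 Cytotoxicity (TC50) measured by MTT read-out in the Huh-7 cell line.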

[4] = system: Hepatitis C virus; experiment: Antiviral activity against Hepatitis C virus genotype 1a infected in human Huh cells assessed as inhibition of viral replication by RT-PCR-based replicon assay; format: functional, cell-based, Hepacivirus hominis; details: subtype 1a; summary of the method: as §1
[5] = Half life in human liver microsomes at 2 uM; format: ADME
Summary of the method: (§2)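 Stability in liver microsomes with 2 µM initial compound concentration; half-life recorded.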

[6] = Half life in rat liver microsomes at 2 uM; format: ADME; summary of the method: as §2
[7] = Permeability from apical to basolateral side of human Caco2 cells; format: ADME, cell-based; details: Caco-2, read-out: permeability
Summary of the method: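 Caco-2 permeability measured in the apical-to-basolateral direction, reported in cm/s.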

[8] = Plasma concentration in rat at 4 mg/kg, po as cassette dosing measured at 1 hr post dose; format: ADME, organism-based; design: dose 4 mg/kg, route oral
Summary of the method: (§3)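 Cassette dosing: a mixture of 4 compounds, each at 4 mg/kg, given orally to 2 fasted rats in 0.5% methylcellulose, 0.3% Tween-80 and 1% NMP. Plasma sampled at 1 and 2 h. Liver/plasma ratio determined at 2 h.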

[9] = Plasma concentration in rat at 4 mg/kg, po as cassette dosing measured at 2 hrs post dose; format: ADME, organism-based; design: dose 4 mg/kg, route oral; summary of the method: as §3
[10] = Lipophilicity, log D of the compound at pH 7.4; format: physicochemical; details: buffer
[11] = Ratio of drug up take in liver to plasma of rat at 4 mg/kg, po as cassette dosing measured at 2 hrs post dose; format: ADME, organism-based; design: dose 4 mg/kg, route oral; summary of the method: as §3
[12] = system: Salmonella typhimurium; experiment: Mutagenic activity in Salmonella typhimurium at 315 to 5000 ug/plate by Ames test in presence of S9 fraction; format: toxicity, organism-based; details: salmonella enterica subsp. enterica serovar typhimurium
Summary of the method: (§4)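 Ames test on the free carboxylic acid forms using multiple strains and strain TA100 of Salmonella typhimurium, at 315–5000 µg per plate, run with and without S9 metabolic activation.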

[13] = system: Salmonella typhimurium; experiment: Mutagenic activity in Salmonella typhimurium at 315 to 5000 ug/plate by Ames test in absence of S9 fraction; format: toxicity, organism-based; details: salmonella enterica subsp. enterica serovar typhimurium; summary of the method: as §4

EC50 [1]	IC50 [2]	EC50 [4]	half-life at 2 µM [5]	half-life at 2 µM [6]	Papp A→B [7]	concentration at 1 h [8]	concentration at 2 h [9]	logD [10]	Kp at 2 h [11]	SMILES	CC50 [3]	Activity [12]	Activity [13]
40 nM	63 nM	89 nM	3.98 h	> 5 h	4.3 ×10⁻⁶ cm/s	100 nM	30 nM	–	–	CCOc1nc(NC(=O)C2(NC(=O)c3ccc4c(C5CCCC5)c(-c5ncc(Cl)cn5)n(C)c4c3)CCC2)ncc1/C=C/C(=O)O	> 10000 nM	–	–
20 nM	100 nM	34 nM	2.43 h	> 5 h	13 ×10⁻⁶ cm/s	2100 nM	900 nM	–	5	CCOc1nc(NC(=O)C2(NC(=O)c3ccc4c(C5CCCC5)c(-c5ncc(Cl)cn5)n(C)c4c3)CCC2)cnc1/C=C/C(=O)O	> 10000 nM	–	–

The remaining lines, values behind:

SMILES	EC50 [1]	IC50 [2]	EC50 [4]	half-life at 2 µM [5]	half-life at 2 µM [6]	Papp A→B [7]	concentration at 1 h [8]	concentration at 2 h [9]	logD [10]	Kp at 2 h [11]	CC50 [3]	Activity [12]	Activity [13]
CCOc1cc(NC(=O)C2(NC(=O)c3ccc4c(C5CCCC5)c(-c5ncc(Cl)cn5)n(C)c4c3)CCC2)nnc1/C=C/C(=O)O	360 nM	80 nM	–	2.27 h	3.78 h	1.6 ×10⁻⁶ cm/s	–	–	3.4	–	> 10000 nM	–	–
CCOc1nc(N)ccc1/C=C/C(=O)O	–	–	–	–	–	–	–	–	–	–	–	Non-toxic	Non-toxic
CCOc1nc(N)cnc1/C=C/C(=O)O	–	–	–	–	–	–	–	–	–	–	–	Non-toxic	Non-toxic
